We go through 8 molecules from ChEMBL document CHEMBL5608187, “Discovery of pyridoquinoxaline-based new P-gp inhibitors as coadjutant against Multi Drug Resistance in cancer” (Eur J Med Chem, 2024).

What all share (type): cell-based
Series [1] addresses T1, ATP-dependent translocase ABCB1 (Homo sapiens, UniProt P08183). Put plainly: Inhibition of P-gp in human CAKI-2 cells assessed as increase in green fluorescence intensity at 0.1 to 10 uM incubated for 15 mins followed by incubation with EFFLUX-ID Green Detection Reagent and Hoeschst-33342 dye and measured after 30 mins by fluorescence analysis. As to conditions: caki-2, 0.25 h, dose 0.1-10 µM; call rule not given here. The procedure, abridged:
(§1)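 5000 cells/well in phenol-red-free medium plated 24 h before; compounds 0.1, 1, 10 µM for 15 min, then EFLUXX-ID Green reagent (1:200) plus Hoechst-33342 1 µg/mL, 30 min 37 °C. Widefield imaging; median green intensity from 250 cells per well normalized to untreated wells. Mean ± SD of three wells; one-tailed t-test.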

Series [2] deals with T1, ATP-dependent translocase ABCB1. Briefly: Inhibition of P-gp in human HCT-15 cells assessed as increase in green fluorescence intensity at 0.1 to 10 uM incubated for 15 mins followed by incubation with EFFLUX-ID Green Detection Reagent and Hoeschst-33342 dye and measured after 30 mins by fluorescence analysis. As to conditions: hct-15, 0.25 h, dose 0.1-10 µM. The procedure, abridged:
as §1

Series [3] has the same target. Put plainly: Inhibition of P-gp in human A498 cells assessed as increase in green fluorescence intensity at 0.1 to 10 uM incubated for 15 mins followed by incubation with EFFLUX-ID Green Detection Reagent and Hoeschst-33342 dye and measured after 30 mins by fluorescence analysis. As to conditions: a498, 0.25 h, dose 0.1-10 µM. The procedure, abridged: as §1
Series [4] shares this target. Put plainly: Inhibition of P-gp in human HT1197 cells assessed as increase in green fluorescence intensity at 0.1 to 10 uM incubated for 15 mins followed by incubation with EFFLUX-ID Green Detection Reagent and Hoeschst-33342 dye and measured after 30 mins by fluorescence analysis. As to conditions: ht1197, 0.25 h, dose 0.1-10 µM. The procedure, abridged:
as §1

T1 sequence (P08183 whole entry): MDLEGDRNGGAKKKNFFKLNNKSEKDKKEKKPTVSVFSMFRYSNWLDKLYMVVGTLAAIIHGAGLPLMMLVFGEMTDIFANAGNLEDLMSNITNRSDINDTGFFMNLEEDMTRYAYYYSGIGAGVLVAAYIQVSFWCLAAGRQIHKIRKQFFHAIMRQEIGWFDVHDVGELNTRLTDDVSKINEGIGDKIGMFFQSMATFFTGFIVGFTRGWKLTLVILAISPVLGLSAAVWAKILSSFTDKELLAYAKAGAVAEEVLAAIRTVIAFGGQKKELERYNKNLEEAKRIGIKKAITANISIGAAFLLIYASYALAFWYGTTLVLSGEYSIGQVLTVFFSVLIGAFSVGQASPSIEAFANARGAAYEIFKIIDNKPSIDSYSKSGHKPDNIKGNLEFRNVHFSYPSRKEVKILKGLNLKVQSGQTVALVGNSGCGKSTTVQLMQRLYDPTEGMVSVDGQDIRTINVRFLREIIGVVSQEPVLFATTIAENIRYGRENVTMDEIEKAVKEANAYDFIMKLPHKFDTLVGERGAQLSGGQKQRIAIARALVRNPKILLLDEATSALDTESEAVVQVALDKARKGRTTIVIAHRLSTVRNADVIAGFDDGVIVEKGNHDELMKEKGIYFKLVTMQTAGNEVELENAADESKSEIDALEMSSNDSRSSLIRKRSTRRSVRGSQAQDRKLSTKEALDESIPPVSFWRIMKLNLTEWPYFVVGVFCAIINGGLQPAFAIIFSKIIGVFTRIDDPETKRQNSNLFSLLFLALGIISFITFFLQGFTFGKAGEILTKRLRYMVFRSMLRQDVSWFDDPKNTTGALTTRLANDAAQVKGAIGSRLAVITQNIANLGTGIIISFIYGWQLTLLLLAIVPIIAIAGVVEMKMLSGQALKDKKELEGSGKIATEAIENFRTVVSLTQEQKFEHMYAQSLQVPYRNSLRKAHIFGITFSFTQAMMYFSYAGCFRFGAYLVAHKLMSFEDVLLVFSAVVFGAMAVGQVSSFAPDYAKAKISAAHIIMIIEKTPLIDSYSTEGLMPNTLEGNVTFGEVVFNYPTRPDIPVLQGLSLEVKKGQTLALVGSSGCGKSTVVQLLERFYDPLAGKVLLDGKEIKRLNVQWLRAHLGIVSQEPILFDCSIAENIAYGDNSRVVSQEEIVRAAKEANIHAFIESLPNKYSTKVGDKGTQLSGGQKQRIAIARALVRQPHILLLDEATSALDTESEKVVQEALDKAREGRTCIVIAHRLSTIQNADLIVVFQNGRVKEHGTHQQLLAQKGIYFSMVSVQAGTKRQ

On to `COc1ccc(NC(=O)c2ccccc2OCc2nc3cc4cccnc4cc3nc2COc2ccccc2C(=O)Nc2ccc(OC)cc2)cc1`, for which the “inhibition (INH)” value in series [1] is “Active”; in series [2], “Active”; in series [3], “Not Active”; in series [4] it was “Active”.

Regarding `N#Cc1ccc(OCc2nc3cc4cccnc4cc3nc2COc2ccc(C#N)cc2)cc1`, the “inhibition (INH)” value was “Active” in series [1], “Active” in series [2], “Not Active” in series [3] and “Active” in series [4].

`COC(=O)c1ccccc1SCc1nc2cc3cccnc3cc2nc1CSc1ccccc1C(=O)OC`: the “inhibition (INH)” value is recorded as “Active” in series [1], “Active” in series [2], “Not Active” in series [3] and “Active” in series [4].

Regarding `COc1cc(NC(=O)c2cc(Cl)ccc2OCc2nc3cc4cccnc4cc3nc2COc2ccc(Cl)cc2C(=O)Nc2cc(OC)c(OC)c(OC)c2)cc(OC)c1OC`, the “inhibition (INH)” value was “Active” in series [1], “Active” in series [2], “Not Active” in series [3] and “Active” in series [4].

For the molecule `COc1ccc(NC(=O)c2cc(Cl)ccc2OCc2nc3cc4cccnc4cc3nc2COc2ccc(Cl)cc2C(=O)Nc2ccc(OC)cc2)cc1`, the “inhibition (INH)” value in series [1] was “Active”; in series [2] it was “Active”; in series [3], “Not Active”; in series [4] it was “Active”.

For `COc1cc(NC(=O)c2cc(Cl)ccc2OCc2nc3cc4cccnc4cc3nc2COc2ccc(Cl)cc2C(=O)Nc2cc(OC)cc(OC)c2)cc(OC)c1`, the “inhibition (INH)” value in series [1] is given as “Active”; in series [2], “Active”; in series [3] it was “Not Active”; in series [4], “Active”.

Consider `COC(=O)c1ccc(OCc2nc3cc4cccnc4cc3nc2COc2ccc(C(=O)OC)cc2OC)c(OC)c1`, for which the “inhibition (INH)” value in series [1] was “Active”; in series [2], “Active”; in series [3], “Not Active”; in series [4] it was “Active”.

Take `O=C(Nc1ccc(Cl)c(Cl)c1)c1ccccc1OCc1nc2cc3cccnc3cc2nc1COc1ccccc1C(=O)Nc1ccc(Cl)c(Cl)c1`: the “inhibition (INH)” value was “Active” in series [1], “Active” in series [2], “Not Active” in series [3] and “Active” in series [4].
